HKDC1 inhibitor: HKDC1 hexokinase inhibitors, primary screen, biochemical, fluorescence, uHTS; Q2TB90; recombinant HKDC1, G6PDH/diaphorase resazurin coupled fluorescence; inhibition, % at 20 µM; 340,000 tested, 0.16% active; AID 493160, 2011;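 active = inhibition above about 35% when tested at 20 µM, limit read from the data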
Target sequence (Q2TB90 whole entry, looked up): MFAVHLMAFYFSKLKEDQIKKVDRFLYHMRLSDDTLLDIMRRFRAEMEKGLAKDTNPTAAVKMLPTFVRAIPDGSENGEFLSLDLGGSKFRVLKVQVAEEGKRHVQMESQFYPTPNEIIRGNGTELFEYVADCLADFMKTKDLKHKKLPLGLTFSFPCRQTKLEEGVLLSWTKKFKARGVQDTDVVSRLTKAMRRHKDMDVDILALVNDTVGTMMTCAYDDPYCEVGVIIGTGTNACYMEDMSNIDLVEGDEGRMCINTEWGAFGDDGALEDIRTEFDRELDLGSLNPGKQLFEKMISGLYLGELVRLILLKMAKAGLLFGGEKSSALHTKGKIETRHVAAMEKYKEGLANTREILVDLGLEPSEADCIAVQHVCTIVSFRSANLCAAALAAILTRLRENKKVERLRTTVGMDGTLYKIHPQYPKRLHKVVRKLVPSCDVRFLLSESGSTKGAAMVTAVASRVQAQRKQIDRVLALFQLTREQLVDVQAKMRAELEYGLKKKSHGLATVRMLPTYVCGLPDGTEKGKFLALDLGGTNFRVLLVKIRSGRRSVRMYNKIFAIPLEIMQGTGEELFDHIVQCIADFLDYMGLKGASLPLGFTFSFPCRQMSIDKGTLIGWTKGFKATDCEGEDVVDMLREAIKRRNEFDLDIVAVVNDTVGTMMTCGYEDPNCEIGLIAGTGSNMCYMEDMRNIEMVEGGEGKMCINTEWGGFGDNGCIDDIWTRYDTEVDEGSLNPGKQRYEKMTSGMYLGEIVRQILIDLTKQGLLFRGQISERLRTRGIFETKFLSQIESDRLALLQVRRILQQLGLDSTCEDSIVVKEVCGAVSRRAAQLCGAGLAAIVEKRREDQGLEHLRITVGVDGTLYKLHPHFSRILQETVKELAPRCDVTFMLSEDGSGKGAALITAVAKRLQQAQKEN
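Material: recombinant HKDC1 hexokinase; Amount: HKDC1 at 5 µg/mL; Medium: Tris pH 8.0 buffer with MgCl2, Tween-20, BSA, BME; Schedule: 90 min reaction incubation at room temperature, dark; Technique: coupled resazurin fluorescence, excitation 525 nm, emission 613 nm.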
PfGluPho inh: PfG6PD enzyme inhibitors, primary screen, biochemical, fluorescence intensity, uHTS; PfGluPho enzyme, NADPH resazurin-diaphorase fluorescence; 350,000 tested, 0.78% active; inhibition, % at 20 µM; AID 504690, 2011;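 active = inhibition reaching at least a set limit at 20 µM in the primary screen, cut at about 59% in these data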
Neddyl block: inhibitors of cullin neddylation, primary screen, biochemical, TR-FRET, uHTS, NAE and Ubc12 | NEDD8-conjugating enzyme Ubc12 (Homo sapiens) + NEDD8-activating enzyme E1 regulatory … | inhibition, % at 25 µM | 360,000 tested, 0.58% active; in the data active = inhibition above about 36%
M18AAP inhibitor: PfM18AAP inhibitors, malaria aminopeptidase, primary screen, biochemical, QFRET, recombinant enzyme; M18 aspartyl aminopeptidase (Plasmodium falciparum 3D7); H-Glu-NHMec fluorogenic cleavage; inhibition, % at 7.35 µM; 290,000 tested, 1.2% active; AID 1822, 2009;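 active = inhibition above the campaign mean inhibition over all tested compounds plus 3 SD, cut at about 28% in these data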
PfG6PD confirm: PfG6PD inhibitors, hit retest, confirmation, biochemical, fluorescence intensity, single concentration | inhibition, % at 20 µM | recombinant PfGluPho, NADPH-diaphorase-resazurin fluorescence | AID 504753, 2011 | 2,400 tested, 34% active | shares compounds with PfGluPho inh;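 active = inhibition of at least 50% at 20 µM in any single replicate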
Diaphorase 10uM: diaphorase inhibitors and chemical oxidizers, confirmation, counter-screen for P. falciparum G6PD inhibitor project, biochemical, fluorescence intensity, 10 µM NADPH; 820 tested, 39% active; diaphorase-coupled resazurin reduction, NADPH 10 uM; inhibition, % at 20 µM; shares compounds with PfGluPho inh;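 active = average inhibition reaching 50% or more with the compound at 20 µM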;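 note: resorufin red fluorescence formed as diaphorase reduces resazurin using NADPH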
Diaph ctr 30uM: diaphorase inhibitors and chemical oxidizers, confirmation, counter-screen for P. falciparum G6PD inhibitor project, biochemical, fluorescence intensity, 30 µM NADPH | shares compounds with PfGluPho inh | Diaphorase/resazurin coupled assay, resorufin fluorescence | inhibition, % at 20 µM | 820 tested, 29% active;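 active = inhibition averaging 50% or more, tested at 20 µM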
Of the large screens only hits and unclear results are named; the others gave an inactive call (follow-up assays come after a bar, where shown). Rows were chosen to be rich in hits. Some 2.2% of all compounds tested hit in one or more screens of this group.

CCn1c(SCC(=O)Nc2ccccc2OC)nnc1-c1cnccn1	PfGluPho inh 78 | PfG6PD confirm 53 | Diaphorase 10uM inactive | Diaph ctr 30uM inactive
Cc1ccc(NC(=O)CNc2ccccc2N2CCCC2=O)cc1S(=O)(=O)N1CCOCC1	none (no result: M18AAP inhibitor)
CC(=O)OCC1OC(n2c(S)c(C#N)c(-c3ccccc3)c(C#N)c2=O)C(OC(C)=O)C(OC(C)=O)C1OC(C)=O (stereo not given)	PfGluPho inh 66 (no result: M18AAP inhibitor) | PfG6PD confirm inactive
COc1cccc(C(=O)Nc2nnc(Cc3ccc(OC)c(OC)c3)s2)c1	none
COc1ccc(S(=O)(=O)N2CCCCC2)cc1NS(=O)(=O)c1ccc(CNC(C)=O)cc1	none (no result: M18AAP inhibitor)
Cc1c(/C=C/C(=O)c2ccc(Cl)s2)cnn1C	PfGluPho inh 60 | PfG6PD confirm 52 | Diaphorase 10uM 63 | Diaph ctr 30uM inactive
COc1ccc(C(=O)OCC(=O)N2c3ccccc3CC2C)cc1S(=O)(=O)N1CCOCC1 (stereo not given)	none (no result: HKDC1 inhibitor, M18AAP inhibitor)
CCc1ccc(NC(=O)COC(=O)CC2CCCC2)cc1	none (no result: M18AAP inhibitor)
O=C(O)C1CSC(c2coc3ccccc3c2=O)N1 (stereo not given)	M18AAP inhibitor 28.7
CCCOc1ccc(C(=O)CCC(=O)OCC(=O)Nc2cccc(S(N)(=O)=O)c2)cc1	none (no result: M18AAP inhibitor)
COc1cccc(-c2c(C(=O)N/N=C/c3ccc(C)o3)nnn2-c2nonc2N)c1	PfGluPho inh 65.6 | PfG6PD confirm 55.8 | Diaphorase 10uM inactive | Diaph ctr 30uM inactive
Cc1ccc(S(=O)(=O)N(C)c2ccc(C(=O)NCC(c3ccco3)N3CCCC3)cc2)cc1 (stereo not given)	none (no result: HKDC1 inhibitor, M18AAP inhibitor)
Cc1[nH]c2ccccc2c1/C=N/Nc1nncn1N	PfGluPho inh 69, M18AAP inhibitor 61 | PfG6PD confirm 60 | Diaphorase 10uM inactive | Diaph ctr 30uM inactive
Cc1[nH]c(=S)c(C#N)c2c1CCCC2	PfGluPho inh 81 | PfG6PD confirm inactive
Cc1cccc(NC(=O)NNC(=O)c2cc3ccccc3cc2O)c1C	none
S=C(NCc1ccccc1)NCc1ccco1	none
C=C1C2(C(=O)Nc3ccc(SC(F)F)cc3)CCC(C2)C1(C)C (stereo not given)	none
Cc1cccn2c(=O)c(C(=O)NC3CCCCC3C)c(O)nc12 (stereo not given)	none (no result: M18AAP inhibitor)
CCCN1C(=O)COc2ccc(C(=O)c3ccccc3C(=O)O)cc21	none
O=C(CSc1nc2ccc(Cl)cc2[nH]1)Nc1ccc2[nH]c(=O)[nH]c2c1	PfGluPho inh 60 (no result: M18AAP inhibitor) | PfG6PD confirm inactive
CCC(C)N(C(=O)CSc1nnc2ccccn12)C1CCS(=O)(=O)C1 (stereo not given)	none (no result: M18AAP inhibitor)
S=C(Nc1ccc(Cl)cc1)Nc1cccc2cnccc12	PfGluPho inh 75 | PfG6PD confirm inactive
COc1ccccc1C(=O)N=c1sc2c(C)ccc(OC)c2n1C	PfGluPho inh 62.8 | PfG6PD confirm inactive
CC(CCc1ccccc1)NC(=O)CN1CCN(c2ccc(O)cc2)CC1 (stereo not given)	PfGluPho inh 66 | PfG6PD confirm inactive
O=C(NCC1CCCO1)c1cc2c([nH]c3ccccc32)c(-c2cccc(Cl)c2)n1 (stereo not given)	none
COC(=O)Sc1nc(N2CCOCC2)c2c(c1C#N)CC(C)(C)OC2	none | PfG6PD confirm inactive
CCOc1ccccc1NC(=O)C1C2CCC(O2)C1C(=O)O (stereo not given)	none
C(=Cc1c[nH]c2ccccc12)c1ccc2ccccc2n1	none (not shown: Neddyl block, M18AAP inhibitor)
CCCC(=O)Nc1sc(Cc2ccccc2)c(C)c1C(N)=O	PfGluPho inh 59 | PfG6PD confirm inactive
CCOc1ccc(C(C)NC(=O)c2cc(=O)[nH]c3ccccc23)cc1OCC (stereo not given)	none
COc1cc(/C(C)=N/Nc2ccc(C(=O)O)cc2)cc(OC)c1OC	none
Cc1onc(-c2ccccc2)c1C(=O)N/N=C/c1cn(C)c2ccccc12	PfGluPho inh 90 | PfG6PD confirm 71 | Diaphorase 10uM 68 | Diaph ctr 30uM 58
Cc1ccc(C2(C)NC(=O)N(CC(=O)Nc3nc(-c4ccccn4)cs3)C2=O)cc1 (stereo not given)	PfGluPho inh 72 (no result: M18AAP inhibitor) | PfG6PD confirm inactive
C=CCNc1ncnc2c1cnn2-c1cccc(C)c1	none (not shown: Neddyl block)
CC1(C(=O)NS(=O)(=O)c2ccccc2Cl)CCN1C(=O)Cc1cc(F)ccc1F (stereo not given)	none (no result: HKDC1 inhibitor, PfGluPho inh, M18AAP inhibitor)
O=C1/C(=N\S(=O)(=O)c2cccs2)C([n+]2ccccc2)=C([O-])c2ccccc21	PfGluPho inh 65.1 | PfG6PD confirm inactive
COc1ccccc1CCNC(=O)C(=O)NCC1OCCN1S(=O)(=O)c1ccc(OC)c(OC)c1 (stereo not given)	none
c1ccc(-c2nn3c(Cn4cnc5ccccc54)nnc3s2)cc1	PfGluPho inh 64 | PfG6PD confirm inactive
CC(=O)CC(=O)NC1CCc2ccccc21 (stereo not given)	none (no result: M18AAP inhibitor)
Nc1nc2cc(S(=O)(=O)N3CCOCC3)ccc2o1	PfGluPho inh 69 (no result: M18AAP inhibitor) | PfG6PD confirm inactive
Cc1cccc(NC(=O)CCS(=O)(=O)c2cc3c(cc2Cl)NC(=O)CO3)c1	none
Oc1ccc(C2C[C@H]3CC[C@@H]2C3)cc1O (stereo not given in full)	PfGluPho inh 79, M18AAP inhibitor 83 | PfG6PD confirm 77 | Diaphorase 10uM inactive | Diaph ctr 30uM inactive
CCOc1cccc(-c2c(C(=O)N/N=C/c3sccc3C)nnn2-c2nonc2N)c1	PfGluPho inh 86.7 | PfG6PD confirm inactive
Cc1sc2nc(CN3CCN(c4ccc(O)cc4)CC3)[nH]c(=O)c2c1C	PfGluPho inh 79, M18AAP inhibitor 32 | PfG6PD confirm inactive
COc1ccccc1-n1c(SCC(=O)NCc2ccc3c(c2)OCO3)nc2cc([N+](=O)[O-])ccc21	PfGluPho inh 95 | PfG6PD confirm inactive
CC(OC(=O)c1cc(=O)c2cc(Cl)ccc2o1)C(=O)N1CCCC1 (stereo not given)	none (no result: M18AAP inhibitor)
COc1ccc(-n2nc(C(=O)NCC(=O)N3CCN(c4cccc(Cl)c4)CC3)c3ccccc3c2=O)c(OC)c1	none
c1ccc(Nc2nc(N3CCCC3)nc(N3CCOCC3)n2)cc1	none (no result: M18AAP inhibitor)
CCOC(=O)COn1c(-c2cccc(Cl)c2)nc2ccc([N+](=O)[O-])cc21	PfGluPho inh 110 | PfG6PD confirm inactive
CCOc1ccc(-c2c(C(=O)N/N=C/c3sccc3C)nnn2-c2nonc2N)cc1	none
S=c1nc2[nH]c3ccccc3c2n[nH]1	PfGluPho inh 66 (no result: M18AAP inhibitor) | PfG6PD confirm inactive
CN(C(=S)Nc1ccc(Oc2ccccc2)cc1)c1ccc(O)cc1	PfGluPho inh 78 | PfG6PD confirm inactive
CC1CCc2c(sc(NC(=O)Cn3nc(C(F)(F)F)c4c3CCCCC4)c2C#N)C1 (stereo not given)	none
O=C(N1CCOCC1)N1[C@H](COCc2ccccc2)C=CS1(=O)=O	none (no result: HKDC1 inhibitor, PfGluPho inh, M18AAP inhibitor)
